# Results as given in ChEMBL document CHEMBL1121556, “Structure-activity relationships in a series of newly synthesized 1-amino-substituted ellipticine derivatives” (J Med Chem, 1980).
# Starred links: 1 amine or outer side, 2 acyl side, 3 side chain; linkers in the order of their positions; H or OH if unused. Positions of bridges follow the written chain, without caps; N, C: chain ends. Non-standard residues stand in square brackets, D forms with d. Residues, ends and D or L forms follow the SMILES beside them. Chains are numbered I, II in the order given. Actinocin(1to9) = Cc1c2oc3c(C)ccc(C(=O)[*:2])c3nc-2c(C(=O)[*:1])c(N)c1=O; NMeV = CN[C@H](C(=O)O)C(C)C; Sar = CNCC(=O)O
# Experiments:
# [1] = system: Mus musculus; assay: In vivo antitumor activity on L1210 leukemia cells at the dose 15 mg/kg administered intraperitoneally estimated as range of deaths; assay type: functional; conditions: route intraperitoneal
# [2] = system: Nucleic Acid; assay: B app constant towards DNA; assay type: nucleic-acid assay; conditions: Bos taurus
# Procedure, shortened: (§1)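 Association constants for DNA binding were derived from absorption changes of calf thymus DNA at 6 × 10^-7 M, expressed as mononucleotide concentration. The buffer was 50 mM Tris-HCl, pH 7.4, with 0.1 M NaCl.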
# [3] = system: Friend leukemia cells (Mus musculus); assay: In vitro concentration required for growth inhibition of murine Friend leukemia cell; conditions: read-out: ID50 (the source's name)
# [4] = system: Mus musculus; assay: In Vivo evaluation for the antitumor activity on grafted tumor friend cells at the dose 20 mg/kg and Increase in the life span was determined; assay type: functional
# Procedure, shortened: (§2)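 Friend tumor cells, 10^6, injected iv into syngeneic mice. Mice randomized in groups of 16. Drug dissolved in acidified saline (equimolar acetic acid) and given as a single iv dose 3 days after inoculation. Median survival time recorded. %ILS = (treated median survival − control median survival)/control median survival × 100.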
# [5] = system: Mus musculus; assay: In Vivo antitumor activity on grafted tumor friend cells at the dose 20 mg/kg and decrease in intravenous 10 e 6 cells and median survival time; assay type: functional; procedure, shortened: as §2
# [6] = system: Mus musculus; assay: In vivo evaluation for the antitumor activity on L1210 leukemia cells at the dose 15 mg/kg administered intraperitoneally estimated as Mean survival time; assay type: functional; conditions: route intraperitoneal
# [7] = system: Mus musculus; assay: In vivo acute toxicity (lethal dose) against mice by intraperitoneal administration; assay type: organism-based; conditions: ip
# Procedure, shortened: (§3)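 Mice (ICFW, C3H or B6D2 F1; 6-8 weeks; 22-24 g) in five groups of six. Drug dissolved in acidified saline (equimolar acetic acid) and given as a single ip or iv dose of 2, 5, 10, 25 or 50 mg/kg. Mortality observed over 30 days to set the lethal dose (LD100) and the highest nonlethal dose (LD0).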
# [8] = system: Mus musculus; assay: In vivo acute toxicity (lethal dose) against mice by intravenous administration; assay type: organism-based; procedure, shortened: as §3
# [9] = system: Mus musculus; assay: In vivo acute toxicity (nonlethal dose) against mice by intraperitoneal administration; assay type: organism-based; conditions: ip; procedure, shortened: as §3
# [10] = system: Mus musculus; assay: In vivo acute toxicity (nonlethal dose) against mice by intravenous administration; assay type: organism-based; procedure, shortened: as §3
# [11] = system: Mus musculus; assay: In vivo evaluation for the antitumor activity on L1210 leukemia cells at the dose 15 mg/kg administered intraperitoneally estimated as increase in life span; assay type: functional; conditions: L1210, ip, route intraperitoneal
# [12] = system: Nucleic Acid; assay: Apparent association constant towards DNA at concentration of 10e-7/M; assay type: nucleic-acid assay; conditions: Bos taurus; procedure, shortened: as §1
# [13] = system: Nucleic Acid; assay: Apparent association constant towards DNA at concentration of 10e-7/M.; assay type: nucleic-acid assay; conditions: Bos taurus; procedure, shortened: as §1
# [14] = system: Mus musculus; assay: In vivo evaluation of antitumor activity on L1210 leukemia cells at the dose 10 mg/kg administered intraperitoneally 1 day after 10 e5 L1210 leukemia cells and Mean survival time; assay type: functional; conditions: route intraperitoneal
# [15] = system: Mus musculus; assay: In vivo antitumor activity on L1210 leukemia cells at the dose 10 mg/kg administered intraperitoneally 1 day after 10 e5 L1210 leukemia cells and range of deaths; assay type: functional; conditions: route intraperitoneal
# [16] = system: Mus musculus; assay: In vivo evaluation of antitumor activity on L1210 leukemia cells at the dose 10 mg/kg administered intraperitoneally 1 day after 10 e5 L1210 leukemia cells and increase in life span; assay type: functional; conditions: L1210, ip, 24 h, route intraperitoneal
# [17] = system: Nucleic Acid; assay: Apparent association constant towards DNA at concentration of 10 E-7/M; assay type: nucleic-acid assay; conditions: Bos taurus; procedure, shortened: as §1
# [18] = system: Mus musculus; assay: In vivo antitumor activity on L1210 leukemia cells at the dose 15 mg/kg administered intraperitoneally 1 day after 10 e5 L1210 leukemia cells and range of deaths; assay type: functional; conditions: route intraperitoneal
# [19] = system: Mus musculus; assay: In vivo evaluation of antitumor activity on L1210 leukemia cells at the dose 15 mg/kg administered intraperitoneally 1 day after 10 e5 L1210 leukemia cells and increase in life span; assay type: functional; conditions: L1210, ip, 24 h, route intraperitoneal
# [20] = system: Mus musculus; assay: In vivo evaluation of antitumor activity on L1210 leukemia cells at the dose 15 mg/kg administered intraperitoneally 1 day after 10 e5 L1210 leukemia cells and Mean survival time; assay type: functional; conditions: route intraperitoneal
# [21] = system: Nucleic Acid; assay: Apparent association constant towards DNA at concentration of […].; assay type: nucleic-acid assay; conditions: Bos taurus; procedure, shortened: as §1
# [22] = system: Mus musculus; assay: In vivo evaluation for the antitumor activity on L1210 leukemia cells at the dose 15 mg/kg administered intraperitoneally; assay type: functional; conditions: route intraperitoneal
# [23] = system: Nucleic Acid; assay: Apparent association constant towards DNA at concentration of 1E-7/M; assay type: nucleic-acid assay; conditions: Bos taurus; procedure, shortened: as §1
# [24] = system: Mus musculus; assay: In vivo evaluation for the antitumor activity on L1210 leukemia cells at the dose 15 mg/kg administered intraperitoneally 1 day after 10 e5 L1210 leukemia cells and increase in life span;(P<0.01).; assay type: functional; conditions: L1210, ip, 24 h, route intraperitoneal
Bapp [2],IC50 [3] [nM],SMILES,LD100 [7] [mg/kg],LD0 [9] [mg/kg],also measured
–,2000,CCN(CC)CCCNc1nccc2c(C)c3[nH]c4ccc(OCc5ccccc5)cc4c3cc12,–,–,–
0.13,5000,COc1ccc2[nH]c3c(C)c4ccnc(NCCCCN)c4cc3c2c1,–,–,K app [13]: 4e+07 M⁻¹
0.07,200,COc1ccc2[nH]c3c(C)c4ccnc(NCCCN)c4cc3c2c1,–,–,K app [17]: 3.05e+07 M⁻¹
–,1,"Cc1c2oc3c(C)ccc(C(=O)N[C@@H]4C(=O)N[C@H](C(C)C)C(=O)N5CCC[C@H]5C(=O)N(C)CC(=O)N(C)[C@@H](C(C)C)C(=O)O[C@@H]4C)c3nc-2c(C(=O)N[C@@H]2C(=O)N[C@H](C(C)C)C(=O)N3CCC[C@H]3C(=O)N(C)CC(=O)N(C)[C@@H](C(C)C)C(=O)O[C@@H]2C)c(N)c1=O [DACTINOMYCIN] (I: T[dV]P[Sar][NMeV] / II: T[dV]P[Sar][NMeV]; ester I:1-I:C, II:1-II:C; linker I:N-II:N via Actinocin(1to9))",–,–,–
0.15,500,COc1ccc2[nH]c3c(C)c4ccnc(NCCCCCN)c4cc3c2c1,–,–,K app [13]: 4.5e+07 M⁻¹
0.09,1000,COc1ccc2[nH]c3c(C)c4ccnc(NCCCN(C)C)c4cc3c2c1,–,–,K app [21]: 3.15e+07 M⁻¹
–,> 100000,COc1ccc2[nH]c3c(C)c4cc[n+](C)c(N(C)C)c4cc3c2c1,–,–,–
–,500,COc1ccc2[nH]c3c(C)c4ccnc(NCCCn5ccnc5)c4cc3c2c1,–,–,–
–,5000,COc1ccc2[nH]c3c(C)c4cc[n+](C)c(Nc5ccccc5)c4cc3c2c1,–,–,–

SMILES,Bapp [2],IC50 [3] [nM],LD100 [7] [mg/kg],LD0 [9] [mg/kg],also measured
CCN(CC)CCCNc1nccc2c(C)c3[nH]c4ccc(OC)cc4c3c(C)c12 [RETELLIPTINE],0.16,300,60,15,Range of deaths [1]: 35 days; ILS at 20 mg/kg [4]: 24.7%; MST [5]: 10.6 days; MST [6]: 25 days; LD100 [8]: 60 mg/kg; LD0 [10]: 20 mg/kg; ILS at 15 mg/kg [11]: 134%; K app [12]: 3.15e+07 M⁻¹
CCN(CCCN)CCCNc1nccc2c(C)c3[nH]c4ccc(OC)cc4c3cc12,–,200,15,5,–
COc1ccc2[nH]c3c(C)c4ccnc(NCCCN)c4c(C)c3c2c1,–,100,20,10,MST [14]: 12.2 days; Range of deaths [15]: 14 days; ILS at 10 mg/kg [16]: 14%
COc1ccc2[nH]c3c(C)c4ccnc(NCCCN(C)C)c4c(C)c3c2c1,–,300,30,15,Range of deaths [18]: 18 days; ILS at 15 mg/kg [19]: 33.3%; MST [20]: 15.3 days
CCN(CC)CCCNc1nccc2c(C)c3[nH]c4ccc(OC)cc4c3cc12,0.1,5000,30,15,MST [22]: 14.3 days; K app [23]: 3.15e+07 M⁻¹; Range of deaths [18]: 19 days; ILS at 15 mg/kg [24]: 24.6%
